Screening results: PubChem, several laboratories
A selection: hits, their analogues and other compounds. The true share with any hit is near 2.6%.
Exocytosis inh – LAMP-1 surface exposure blockers, TALL-104 cells – cell-based, flow cytometry, MLPCN library, primary screen; TALL-104 LAMP-1 surface exposure; cells stimulated with thapsigargin and PMA; inhibition, % at 10 µM; actives 0.66% (n = 360,000);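 active = inhibition above about 55%, limit read from the data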
Tb MetRS inh – T. brucei MetRS inhibitors, primary screen, biochemical, luminescence; actives 0.4% (n = 360,000); purified T. brucei MetRS, ATP depletion, Kinase-Glo luminescence; methionyl-tRNA synthetase (Trypanosoma brucei brucei); inhibition, % at 11.9 µM;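 active = inhibition above a per-plate cutoff of the control wells' mean inhibition plus 3 SD, cut at about 5.5% in these data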;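 also: 0% = DMSO wells median and 100% = median of wells with control inhibitor compound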
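Test system: purified T. brucei MetRS enzyme. Also added: ATP, methionine and E. coli bulk tRNA substrates. Compound: 11.9 µM single point. Schedule: 15 min enzyme-compound preincubation, 2 h reaction, 10 min detection, 25 °C. Signal: luciferase luminescence of residual ATP, Kinase-Glo. Evaluation: percent inhibition versus plate control medians. Controls: DMSO wells, low control.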
MC4R ag barr – MC4R agonists recruiting beta-arrestin, primary screen, cell-based, luminescence, agonist arm of biased-ligand search. actives 0.98% (n = 360,000). activation, % at 8.9 µM. Melanocortin receptor 4 (Homo sapiens), P32245. U2OS MC4R beta-arrestin complementation; percent of melanotan II response, DMSO zero;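 active = activation above a per-plate cutoff, the mean activation of sample wells on that plate plus 3 SD, cut at about 8% in these data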
ABCB6 inh 2 – ABCB6 transporter inhibitors, primary screen, K562-ABCB6 cells, flow cytometry, MLPCN library; fluorescence ratio to DMSO, % at 10 µM; actives 0.19% (n = 360,000); K562-ABCB6 porphyrin accumulation, 1 h; hits give low values;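 active = fluorescence ratio to DMSO below 75%, the collection mean minus 3 SD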;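 also: signal is porphyrin accumulated inside mitochondria; 100% equals median channel fluorescence of DMSO control wells; lower ratio means ABCB6 inhibition with less porphyrin fluorescence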
iPSC survival up – enhancers of single-cell hiPSC survival, primary screen, ATPlite luminescence; survival enhancement, % at 20 µM; actives 0.044% (n = 360,000); AID 602274, 2012; 100% = ROCK inhibitor wells, 0% = DMSO; in the data active = survival enhancement above about 18%;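 also: cells exposed to compounds for 16 hours before the ATP read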
MC4R antagonist – MC4R antagonists of cAMP signaling, primary screen, cell-based, TR-FRET, antagonist arm of biased-ligand search; MC4R-expressing cells, MTII-stimulated cAMP, LANCE TR-FRET; inhibition, % at 6.5 µM; actives 0.48% (n = 360,000);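 active = inhibition above its plate's cutoff, the mean of tested wells on that plate plus 3 SD, cut at about 29% in these data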;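 also: 0% = Melanotan II alone and 100% = Melanotan II plus saturating MCL0020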
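System: U2OS cells stably expressing human melanocortin 4 receptor (MC4R). Reagent: Melanotan II challenge after compound preincubation. Doses: 6.5 µM. Times: 30-min compound, 1-h challenge, 1-h detection, room temperature. Measured by: TR-FRET with Eu-cAMP and labeled anti-cAMP, 671 nm. Replicates: singlicate.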
* hit, by the source's call.

How did CN(C(=O)CSc1ccncc1)C1CCCN(Cc2ccccc2F)C1 (stereo unspecified) do in these assays?
Exocytosis inh: -6.6; Tb MetRS inh: -0.1; MC4R ag barr: -0.5; ABCB6 inh 2: 101.0; iPSC survival up: -0.3; MC4R antagonist: 9.1

How did Cc1ccc(C)c(C(=O)OCC(=O)Nc2cccc(S(=O)(=O)NC3=NCCCCC3)c2)c1 do in these assays?
Exocytosis inh: 2.8; Tb MetRS inh: 0.1; MC4R ag barr: -1.9; ABCB6 inh 2: 95.0; iPSC survival up: -0.1; MC4R antagonist: 6.7

What do the screens show for `C/C(=N\NC(=S)NCCc1ccccc1)c1ccc(Cl)cc1Cl`?
Exocytosis inh: 88.4*; Tb MetRS inh: 0.2; MC4R ag barr: -4.1; ABCB6 inh 2: 97.0; iPSC survival up: -0.5; MC4R antagonist: 1.9

How did O=C(CN1CCN(S(=O)(=O)c2ccc(Br)cc2)CC1)N/N=C/c1ccc(Br)s1 do in these assays?
Exocytosis inh: 10.3; Tb MetRS inh: -1.6; MC4R ag barr: 9.0*; ABCB6 inh 2: 91.0; iPSC survival up: -0.1; MC4R antagonist: -4.8

Results for Nc1c(S(=O)(=O)c2cccs2)c2nc3ccccc3nc2n1/N=C/c1cccc(O)c1 ?
Exocytosis inh: 14.6; Tb MetRS inh: 0.0; MC4R ag barr: 8.4*; ABCB6 inh 2: 97.0; iPSC survival up: -2.0; MC4R antagonist: 16.9

How did C#CCSc1nc2sc3c(c2c(=O)n1C)CCC3 do in these assays?
Exocytosis inh: -10.3; Tb MetRS inh: -1.2; MC4R ag barr: 9.1*; ABCB6 inh 2: 92.0; iPSC survival up: -0.6; MC4R antagonist: -4.0

What do the screens show for `Cc1c(OCC(=O)N[C@@H](Cc2ccccc2)C(=O)O)ccc2c1oc(=O)c1ccccc12`?
Exocytosis inh: 6.4; Tb MetRS inh: 0.2; MC4R ag barr: -2.2; ABCB6 inh 2: 100.0; iPSC survival up: 3.2; MC4R antagonist: 6.3

How did Cc1cccc(N(C(=O)c2snc(C(N)=O)c2N)C(C(=O)NCC2CCCO2)c2ccc(N(C)C)cc2)c1 (stereo unspecified) do in these assays?
Exocytosis inh: 97.1*; Tb MetRS inh: -0.7; MC4R ag barr: -2.6; ABCB6 inh 2: 94.0; iPSC survival up: -0.7; MC4R antagonist: 1.9

How did O=C(c1ccco1)N1CCN(Cc2nc(-c3cccs3)no2)CC1 do in these assays?
Exocytosis inh: -2.8; Tb MetRS inh: -0.4; MC4R ag barr: -0.7; ABCB6 inh 2: 97.0; iPSC survival up: -0.4; MC4R antagonist: 2.8

How did Cc1onc(-c2c(F)cccc2Cl)c1C(=O)NCCc1ccncc1 do in these assays?
Exocytosis inh: -1.1; Tb MetRS inh: -0.2; MC4R ag barr: -2.8; ABCB6 inh 2: 110.0; iPSC survival up: -0.3; MC4R antagonist: -1.1

Results for O=C(Nc1ccc(Br)cc1F)c1ccc2nsnc2c1 ?
Exocytosis inh: -0.8; Tb MetRS inh: 0.3; MC4R ag barr: 8.8*; ABCB6 inh 2: 100.0; iPSC survival up: 0.1; MC4R antagonist: 2.7

How did CN1CCc2cccc3c2[C@@H]1Cc1ccc(O)c(O)c1-3 do in these assays?
Exocytosis inh: 73.9*; Tb MetRS inh: 0.1; MC4R ag barr: -1.1; ABCB6 inh 2: 101.0; iPSC survival up: 0.4; MC4R antagonist: -6.6

How did COc1ccc(-c2nc(NC(=O)c3ccc(OCC(=O)Nc4ccc(F)cc4)c(OC)c3)sc2C)cc1 do in these assays?
Exocytosis inh: 2.6; Tb MetRS inh: 0.0; MC4R ag barr: 44.6*; ABCB6 inh 2: 86.0; iPSC survival up: 0.0; MC4R antagonist: 4.1

How did O=C(COC(=O)CCc1nc2ccccc2n1-c1ccccc1)Nc1cccc(Cl)c1 do in these assays?
Exocytosis inh: 15.0; Tb MetRS inh: -0.3; MC4R ag barr: 3.9; ABCB6 inh 2: 81.0; iPSC survival up: -0.1; MC4R antagonist: -4.0
